Measured values: ChEMBL document CHEMBL1933039, “6-alkylsalicylates are selective Tip60 inhibitors and target the acetyl-CoA binding site” (Eur J Med Chem, 2012)
pIC50: −log10 of the molar value. Active and inactive are the calls of the source. The calls are words filed in the database; no cut-off is given here.

Legend:
[1] = target: Histone acetyltransferase KAT5 (Homo sapiens) (UniProt Q92993); assay: Inhibition of His-tagged human recombinant Tip60 expressed in Escherichia coli BL21(DE3) cells using [14C][…] and histone H4 as substrate at 200 uM after 5 mins by scintillation counting
Sequence of Histone acetyltransferase KAT5 (Homo sapiens) (Q92993 whole entry, looked up, the tested form may be a part): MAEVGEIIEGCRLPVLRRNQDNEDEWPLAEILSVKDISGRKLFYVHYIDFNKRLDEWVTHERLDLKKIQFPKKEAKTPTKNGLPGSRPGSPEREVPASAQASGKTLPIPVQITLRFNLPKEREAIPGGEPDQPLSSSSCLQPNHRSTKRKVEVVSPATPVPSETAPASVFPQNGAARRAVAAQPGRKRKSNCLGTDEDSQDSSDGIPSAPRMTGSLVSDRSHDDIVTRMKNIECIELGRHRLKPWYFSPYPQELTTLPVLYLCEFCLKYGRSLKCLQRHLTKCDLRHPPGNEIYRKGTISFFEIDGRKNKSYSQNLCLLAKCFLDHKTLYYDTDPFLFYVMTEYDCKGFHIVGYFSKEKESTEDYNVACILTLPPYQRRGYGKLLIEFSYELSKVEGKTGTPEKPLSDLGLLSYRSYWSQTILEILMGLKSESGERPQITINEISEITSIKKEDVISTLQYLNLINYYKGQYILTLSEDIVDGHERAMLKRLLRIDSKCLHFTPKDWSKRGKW
Outline: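 Single-point screen at 200 µM inhibitor: 100 nM Tip60, 10 µM [14C]Ac-CoA, 100 µM H4-20 peptide in 50 mM HEPES pH 8.0, 0.1 mM EDTA, BSA, 1 mM DTT, 0.1% Triton X-100, 2% DMSO. Components equilibrated 5 min at 30 °C before enzyme start. Products spotted on P81 paper, washed with bicarbonate, counted by scintillation. No-enzyme background subtracted.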

[2] = target: Histone acetyltransferase KAT2B (Homo sapiens) (UniProt Q92831); assay: Inhibition of human recombinant His-tagged PCAF HAT domain expressed in Escherichia coli BL21(DE3) cells using [14C][…] and histone H3 as substrate at 200 uM after 5 mins by scintillation counting
Sequence of Histone acetyltransferase KAT2B (Homo sapiens) (Q92831 whole entry, looked up, the tested form may be a part): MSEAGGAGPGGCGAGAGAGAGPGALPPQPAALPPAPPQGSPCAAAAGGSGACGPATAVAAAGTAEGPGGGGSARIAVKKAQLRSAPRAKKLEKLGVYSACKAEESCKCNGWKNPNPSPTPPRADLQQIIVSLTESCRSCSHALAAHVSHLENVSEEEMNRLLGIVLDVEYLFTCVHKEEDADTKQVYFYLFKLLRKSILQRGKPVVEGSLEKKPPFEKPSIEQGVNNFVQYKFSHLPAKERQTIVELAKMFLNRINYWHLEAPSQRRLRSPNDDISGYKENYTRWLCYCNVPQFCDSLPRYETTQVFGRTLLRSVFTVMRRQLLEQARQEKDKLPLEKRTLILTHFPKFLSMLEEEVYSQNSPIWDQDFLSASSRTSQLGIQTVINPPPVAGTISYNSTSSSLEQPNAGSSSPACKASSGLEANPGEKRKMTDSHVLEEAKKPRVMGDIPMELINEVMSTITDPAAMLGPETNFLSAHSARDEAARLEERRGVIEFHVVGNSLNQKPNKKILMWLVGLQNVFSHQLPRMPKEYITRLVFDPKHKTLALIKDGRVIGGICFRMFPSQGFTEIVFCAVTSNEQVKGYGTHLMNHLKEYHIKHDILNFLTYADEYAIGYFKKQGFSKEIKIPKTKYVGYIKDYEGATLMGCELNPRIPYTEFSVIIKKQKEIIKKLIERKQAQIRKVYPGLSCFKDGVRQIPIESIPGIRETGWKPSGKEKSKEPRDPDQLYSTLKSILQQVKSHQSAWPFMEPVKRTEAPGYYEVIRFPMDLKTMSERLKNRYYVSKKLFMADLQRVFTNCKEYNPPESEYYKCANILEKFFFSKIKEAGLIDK

[3] = target: Histone acetyltransferase KAT5 (Homo sapiens) (UniProt Q92993); assay: Inhibition of Tip60-mediated histone H3 acetylation in human HeLa nuclear extracts at 200 uM after 15 mins by ELISA
Outline: (§1)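 HeLa nuclear extract (Dignam method) at 2.5 µg/mL final protein as enzyme source. Biotinylated H3 (aa 1–21) or H4 (aa 2–24) peptide immobilized on streptavidin. Reaction run 15 min in 50 mM HEPES pH 7.4, 0.01% Triton X-100, 0.1 mM EDTA, BSA, 1 mM DTT. Anti-acetyl-lysine ELISA readout. Triplicates, normalized to no-inhibitor and no-enzyme controls.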

[4] = target: Histone acetyltransferase KAT5 (Homo sapiens) (UniProt Q92993); assay: Inhibition of Tip60-mediated histone H3 acetylation in human HeLa nuclear extracts at 50 uM after 15 mins by ELISA; outline: as §1
[5] = target: Histone acetyltransferase KAT5 (Homo sapiens) (UniProt Q92993); assay: Inhibition of Tip60-mediated histone H4 acetylation in human HeLa nuclear extracts at 200 uM after 15 mins by ELISA; outline: as §1
[6] = target: Histone acetyltransferase p300 (Homo sapiens) (UniProt Q09472); assay: Inhibition of human recombinant His-tagged p300 HAT domain expressed in Escherichia coli BL21(DE3) cells using [14C][…] and histone H4 as substrate at 200 uM after 5 mins by scintillation counting
Sequence of Histone acetyltransferase p300 (Homo sapiens) (Q09472 whole entry, the tested form may be a part): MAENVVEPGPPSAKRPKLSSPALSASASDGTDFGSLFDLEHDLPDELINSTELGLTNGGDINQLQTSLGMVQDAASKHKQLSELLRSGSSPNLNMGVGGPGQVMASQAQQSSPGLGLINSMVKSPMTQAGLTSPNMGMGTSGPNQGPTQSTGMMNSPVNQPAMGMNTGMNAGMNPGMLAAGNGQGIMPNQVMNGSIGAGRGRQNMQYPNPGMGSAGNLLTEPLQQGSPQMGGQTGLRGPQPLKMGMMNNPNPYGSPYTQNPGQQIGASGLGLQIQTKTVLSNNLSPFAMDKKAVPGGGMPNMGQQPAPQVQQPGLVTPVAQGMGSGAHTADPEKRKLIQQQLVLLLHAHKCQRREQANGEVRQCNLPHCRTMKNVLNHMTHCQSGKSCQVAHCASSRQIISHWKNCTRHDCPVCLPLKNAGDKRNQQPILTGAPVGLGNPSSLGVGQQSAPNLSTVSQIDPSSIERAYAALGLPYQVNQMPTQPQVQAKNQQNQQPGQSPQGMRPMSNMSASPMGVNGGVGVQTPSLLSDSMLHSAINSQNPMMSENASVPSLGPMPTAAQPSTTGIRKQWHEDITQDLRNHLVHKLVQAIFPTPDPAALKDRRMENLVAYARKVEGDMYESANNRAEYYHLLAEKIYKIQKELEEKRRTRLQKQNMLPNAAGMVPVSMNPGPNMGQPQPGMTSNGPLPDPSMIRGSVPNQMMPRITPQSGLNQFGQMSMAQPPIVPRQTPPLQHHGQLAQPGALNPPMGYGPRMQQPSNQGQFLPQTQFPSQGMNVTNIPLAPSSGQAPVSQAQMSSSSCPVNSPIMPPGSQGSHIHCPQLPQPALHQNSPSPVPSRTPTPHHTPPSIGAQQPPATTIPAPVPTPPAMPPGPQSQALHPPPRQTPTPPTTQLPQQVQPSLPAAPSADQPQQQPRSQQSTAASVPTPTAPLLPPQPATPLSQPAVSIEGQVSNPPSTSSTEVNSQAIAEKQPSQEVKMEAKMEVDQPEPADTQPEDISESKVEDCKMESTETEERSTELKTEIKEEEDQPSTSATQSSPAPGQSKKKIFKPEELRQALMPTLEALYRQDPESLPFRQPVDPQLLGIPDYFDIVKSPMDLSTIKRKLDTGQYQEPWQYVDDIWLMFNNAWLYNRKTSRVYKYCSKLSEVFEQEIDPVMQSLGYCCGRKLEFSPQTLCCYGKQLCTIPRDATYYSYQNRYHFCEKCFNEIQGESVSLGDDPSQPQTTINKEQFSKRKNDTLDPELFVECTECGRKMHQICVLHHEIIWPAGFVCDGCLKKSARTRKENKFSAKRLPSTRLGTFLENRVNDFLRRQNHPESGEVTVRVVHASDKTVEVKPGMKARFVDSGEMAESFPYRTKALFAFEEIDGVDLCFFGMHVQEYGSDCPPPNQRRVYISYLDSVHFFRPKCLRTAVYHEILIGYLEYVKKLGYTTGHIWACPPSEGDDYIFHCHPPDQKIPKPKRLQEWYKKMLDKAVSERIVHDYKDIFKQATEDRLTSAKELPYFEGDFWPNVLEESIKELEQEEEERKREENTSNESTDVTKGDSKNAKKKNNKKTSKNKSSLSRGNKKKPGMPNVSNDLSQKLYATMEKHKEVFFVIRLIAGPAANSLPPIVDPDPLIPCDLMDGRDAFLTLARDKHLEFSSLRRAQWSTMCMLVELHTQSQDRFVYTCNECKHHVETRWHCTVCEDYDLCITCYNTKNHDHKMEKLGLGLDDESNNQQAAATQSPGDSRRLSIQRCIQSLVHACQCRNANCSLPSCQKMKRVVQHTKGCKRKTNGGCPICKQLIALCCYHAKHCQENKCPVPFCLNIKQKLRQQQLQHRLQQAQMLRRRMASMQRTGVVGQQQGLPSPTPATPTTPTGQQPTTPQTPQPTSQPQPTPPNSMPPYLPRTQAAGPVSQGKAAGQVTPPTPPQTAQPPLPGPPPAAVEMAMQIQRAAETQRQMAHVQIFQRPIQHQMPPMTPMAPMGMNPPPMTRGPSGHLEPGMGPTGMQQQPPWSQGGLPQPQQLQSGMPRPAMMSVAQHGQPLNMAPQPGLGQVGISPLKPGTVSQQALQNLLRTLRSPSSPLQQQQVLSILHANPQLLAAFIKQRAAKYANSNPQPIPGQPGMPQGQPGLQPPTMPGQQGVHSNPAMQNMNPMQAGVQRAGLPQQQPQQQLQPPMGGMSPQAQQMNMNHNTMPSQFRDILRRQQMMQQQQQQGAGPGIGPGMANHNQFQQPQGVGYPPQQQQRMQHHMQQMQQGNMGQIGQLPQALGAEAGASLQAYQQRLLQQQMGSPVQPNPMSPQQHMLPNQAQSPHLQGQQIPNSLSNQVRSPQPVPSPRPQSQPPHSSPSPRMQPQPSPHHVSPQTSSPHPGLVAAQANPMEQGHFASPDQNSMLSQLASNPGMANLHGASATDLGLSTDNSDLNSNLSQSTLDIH
Outline: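 Single-point screen at 200 µM inhibitor: 5 nM p300, 10 µM [14C]Ac-CoA, 100 µM H4-20 peptide in 50 mM HEPES pH 8.0, EDTA, BSA, DTT, Triton X-100, 2% DMSO, 30 °C. Enzyme-initiated after 5 min equilibration. Radioactivity on P81 paper counted. No-enzyme background subtracted.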

[7] = target: Histone acetyltransferase KAT5 (Rattus norvegicus) (UniProt Q99MK2); assay: Inhibition of Tip60-mediated histone H3 acetylation in rat brain extracts at 30 uM after 15 mins by ELISA; assay type: tissue-based
Sequence of Histone acetyltransferase KAT5 (Rattus norvegicus) (Q99MK2 whole entry): as the sequence (Q92993 whole entry, looked up, the tested form may be a part) above, with A175S counted along it
Outline: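 Rat brain-region nuclear extracts (Dignam method) at 40 µg/mL final protein. Inhibitor at 30 µM. Histone peptide immobilized via streptavidin, 15 min reaction in HEPES pH 7.4 buffer, anti-acetyl-lysine ELISA. Triplicates for each of two animals. Blank values subtracted.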

[8] = target: Histone acetyltransferase KAT5 (Homo sapiens) (UniProt Q92993); assay: Inhibition of Tip60-mediated histone H4 acetylation in human HeLa nuclear extracts at 50 uM after 15 mins by ELISA; outline: as §1
[9] = target: Histone acetyltransferase p300 (Homo sapiens) (UniProt Q09472); assay: Inhibition of human recombinant His-tagged p300 HAT domain expressed in Escherichia coli BL21(DE3) cells using [14C][…] and histone H4 as substrate at >200 uM after 5 mins by scintillation counting
[10] = target: Histone acetyltransferase KAT5 (Rattus norvegicus) (UniProt Q99MK2); assay: Inhibition of Tip60-mediated histone H3 acetylation in rat brain extracts at 30 uM after 15 mins by ELISA
[11] = target: Histone acetyltransferase KAT5 (Homo sapiens) (UniProt Q92993)
[12] = target: T1, Histone acetyltransferase KAT8 (Homo sapiens, UniProt Q9H7Z6); assay: Inhibition of human MOF expressed in Escherichia coli BL21(DE3) cells using [14C]AC-CoA and histone H4 as substrate after 5 mins by scintillation counting
T1 sequence (Q9H7Z6 whole entry): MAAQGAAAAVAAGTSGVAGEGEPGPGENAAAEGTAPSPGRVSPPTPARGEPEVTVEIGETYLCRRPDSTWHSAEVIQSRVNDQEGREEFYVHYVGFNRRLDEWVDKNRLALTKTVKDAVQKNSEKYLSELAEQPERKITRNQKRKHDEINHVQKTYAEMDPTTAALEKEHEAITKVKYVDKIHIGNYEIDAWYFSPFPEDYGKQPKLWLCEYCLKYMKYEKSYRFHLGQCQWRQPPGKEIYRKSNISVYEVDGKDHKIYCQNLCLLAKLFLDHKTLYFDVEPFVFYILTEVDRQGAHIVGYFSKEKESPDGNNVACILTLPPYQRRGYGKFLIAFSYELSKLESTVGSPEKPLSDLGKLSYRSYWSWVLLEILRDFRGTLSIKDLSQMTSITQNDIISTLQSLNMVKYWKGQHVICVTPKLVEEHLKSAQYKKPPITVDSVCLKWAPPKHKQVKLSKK

[13] = target: Histone acetyltransferase KAT2B (Homo sapiens) (UniProt Q92831); assay: Inhibition of human recombinant His-tagged PCAF HAT domain expressed in Escherichia coli BL21(DE3) cells using [14C][…] and histone H3 as substrate at >200 uM after 3.5 mins by scintillation counting
[14] = target: Histone acetyltransferase KAT5 (Homo sapiens) (UniProt Q92993); remark: listed apart in the source

Compound | inhibition [1] | inhibition [2] [%] | inhibition [3] [%] | inhibition [4] | inhibition [5] [%] | inhibition [6] [%] | inhibition [8] | other results
CCCCCCCCCCCCCCCc1cc(O)cc(O)c1C(=O)O | > 76% | < 35 | > 50 | Active | > 50 | < 35 |  | 
CCCCCCCc1ccc(CCc2cc(O)cc(O)c2C(=O)O)cc1 |  |  |  | Active |  |  |  | 
C=CC/C=C\C/C=C\CCCCCCCc1cccc(O)c1C(=O)O | > 76% | < 20 | > 50 | Active | > 50 | < 20 | Active | inhibition [7]: Active; inhibition [9]: 40%; inhibition [10]: Active
CCCCCCCCCCc1cccc(O)c1C(=O)O | > 76% | < 35 | > 50 | Active | > 50 | < 35 | Active | 
CCCCCOc1ccc(CCc2cccc(O)c2C(=O)O)cc1C(C)=O | > 76% | < 35 | > 50 |  | > 50 | < 35 |  | 
CCCCCOc1ccc(/C=C\c2cccc(O)c2C(=O)O)cc1 |  |  | > 50 |  | > 50 |  | Active | 
CCCCCCCCCCCCCC#Cc1ccccc1C(=O)OC |  |  | > 50 |  | > 50 |  |  | 
CCCCCCCCCCc1cc(O)cc(O)c1C(=O)O | > 76% | < 35 | > 50 |  | > 50 | < 35 |  | 
CCCCCOc1ccc(CCc2cccc(O)c2C(=O)O)cc1C(C)O (stereo unspecified) | Active |  |  |  |  |  |  | 
CCCCCCCOc1ccc(CCc2cccc(O)c2C(=O)O)cc1C(C)=O |  |  | > 50 | Active | > 50 |  |  | 
CCCCCCCCCCCCCCCc1ccccc1C(=O)O |  |  | > 50 |  | > 50 |  |  | 

Further lines, with some results ahead:

inhibition [1] | inhibition [2] [%] | inhibition [3] [%] | inhibition [4] | inhibition [5] [%] | inhibition [6] [%] | inhibition [8] | Compound | other results
> 76% | < 35 | > 50 | Active | > 50 | < 35 |  | CC(C)CCCC(C)CCOc1ccc(CCc2cccc(O)c2C(=O)O)cc1 (stereo unspecified) | 
88% | < 35 | > 50 | Active | > 50 | < 35 |  | CCCCCCCc1ccc(CCc2cccc(O)c2C(=O)O)cc1 | inhibition [7]: Active; Kii [11]: 572 µM; inhibition [9]: 30%; inhibition [10]: Active; pIC50 [12]: 4.33; inhibition [13]: 3%; Kii [14]: 78 µM
Active |  |  |  |  |  |  | COCCOc1ccc(CCc2cccc(O)c2C(=O)O)cc1 | 
 |  | > 50 |  | > 50 |  | Active | CCCCCOc1ccc(CCc2cccc(O)c2C(=O)O)cc1 | 
 |  | > 50 |  | > 50 |  | Active | CCCCCCCCCCCCCCOc1ccc(CCc2cccc(O)c2C(=O)O)cc1 | 
